Experimental data: ChEMBL document CHEMBL1151419, “Antimicrobial effect of halocidin-derived peptide in a mouse model of Listeria infection” (Antimicrob Agents Chemother, 2007)
Converted amounts (≈) assume the structure as drawn. The source made the active and inactive calls. No cut-off for these calls is given here. Bridge positions count the residues as written; N and C are the ends. Peptide text beside a SMILES is read from it. I, II: the chains in the order shown.

Key:
Listeria monocytogenes [1] = experiment: Antimicrobial activity against Listeria monocytogenes ATCC 19111 infected in BALB/c mouse assessed as survival of mouse at 4 mg/kg, iv administered 2 hrs after bacterial challenge measured after 15 days; assay type: functional
In short: (§1)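 L. monocytogenes grown 18 h at 37°C in brain heart infusion broth and frozen at –80°C; viability checked by plating. Mice infected via tail vein with 2 x 10^5 bacteria each. A single 4 mg/kg i.v. dose in 100 µl PBS was given immediately or 2 h after infection; PBS vehicle controls. Ten mice per group; survivors counted daily for 15 days.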

Staphylococcus aureus [2] = experiment: Antimicrobial activity against methicillin-resistant Staphylococcus aureus CCARM 3695 treated with supernatant containing 2 mg drug incubated for 10 mins with PBS centrifuged for 3 hrs by radial diffusion assay; assay type: functional, organism-based
In short: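 2 mg peptide incubated 10 min at 37°C in 2 ml PBS, either serum-free or with 50% heat-treated normal human serum. Spun 3 h at 295,000 x g, 4°C. Then 5 µl of supernatant tested by radial diffusion against mid-log MRSA (4 x 10^6 CFU/ml underlay, 3 h at 37°C, overlay, overnight); clear zones measured.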

Staphylococcus aureus [3] = experiment: Antimicrobial activity against methicillin-resistant Staphylococcus aureus CCARM 3695 after 18 hrs by broth microdilution assay in presence of 150 mM NaCl; assay type: functional; details: CCARM 3695, 18 h
In short: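 Same broth microdilution, but the medium was Mueller-Hinton broth supplemented with 150 mM NaCl. Inoculum 2 x 10^5 CFU/ml final. Peptide twofold series in 0.01% acetic acid (stocks 640 to 10 µg/ml). After 18 h at 37°C, MIC read as the lowest concentration with no visible growth.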

Staphylococcus aureus [4] = experiment: Antimicrobial activity against methicillin-resistant Staphylococcus aureus CCARM 3695 treated with sample containing 25 to 200 ug/ml drug incubated with PBS for 10 mins measured after 3 hrs by radial diffusion assay; assay type: functional, organism-based
In short: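 Serum-free radial diffusion. Peptide in PBS alone (200 µg/ml control) held 10 min at 37°C; 5 µl placed in 3-mm wells. Underlay: pH 7.4 agarose, phosphate/citrate, 0.3 mg/ml TSB, mid-log MRSA 4 x 10^6 CFU/ml. After 3 h at 37°C, TSB-agarose overlay, incubated overnight. Clear-zone diameter read to 0.1 mm (1 mm = 10 units).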

Listeria monocytogenes [5] = experiment: Antimicrobial activity against Listeria monocytogenes ATCC 19111 after 18 hrs by broth microdilution assay; assay type: functional; details: ATCC 19111, 18 h
In short: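 Bacteria were grown overnight to stationary phase in Mueller-Hinton broth at 37°C and diluted to 2 x 10^5 CFU/ml. Line 3 used MHB plus 150 mM NaCl. Peptide stock (640 µg/ml in 0.01% acetic acid) was twofold serially diluted to 10 µg/ml, and 11 µl was added per 100 µl of cells. Turbidity was read after 18 h at 37°C; MIC was the minimum concentration visibly inhibiting growth.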

Listeria monocytogenes [6] = experiment: Antimicrobial activity against Listeria monocytogenes ATCC 19111 infected in BALB/c mouse assessed as reduction in number of recovered CFU in spleen at 100 ug, iv measured after 3 days; assay type: functional, organism-based
In short: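 Mice were infected i.v. with L. monocytogenes and immediately given 100 µg peptide in 100 µl PBS i.v.; PBS alone served as control. On days 1 and 3, liver and spleen were homogenized in PBS/0.1% BSA, serially diluted, and plated on TSA with 5% sheep blood. Colonies were counted after 18 h at 37°C. Three independent experiments; mean ± SD.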

[7] = Stability in human serum assessed as half life at 1 mg/ml; assay type: ADME, cell-free
Listeria monocytogenes [8] = experiment: Antibacterial activity against Listeria monocytogenes ATCC 19111 in assay tube containing mixture of erythrocyte/Listeria monocytogenes cells assessed as logarithmic reduction in CFU after 30 mins; assay type: functional
In short: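 Washed mid-log L. monocytogenes (final 1 x 10^5 CFU/ml) was mixed with human blood cells (final 5 x 10^8 cells/ml) and peptide (final 40 µg/ml) in PBS at 37°C. A peptide-free control was included. At 10, 20 and 30 min, aliquots were plated on TSA and colonies counted after overnight growth. Blood cells were counted by hemocytometer under light microscopy.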

Listeria monocytogenes [9] = experiment: Antimicrobial activity against Listeria monocytogenes ATCC 19111 infected in BALB/c mouse assessed as survival of mouse at 4 mg/kg, iv administered 2 hrs after bacterial challenge measured after 4 days; assay type: functional, organism-based; parameters: dose 4 mg/kg
In short: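 Mice (n = 10) were infected by tail vein with 2 x 10^5 L. monocytogenes, grown 18 h at 37°C in brain heart infusion broth. A single i.v. dose of 4 mg/kg in 100 µl PBS was given 2 h after infection; PBS-treated infected mice served as vehicle control. Surviving mice were counted daily for 15 days.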

[10] = Stability in human serum assessed as drug remaining at 1 mg/ml after 8 hrs; assay type: ADME, cell-free; details: read-out: Stability
In short: (§2)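 At 0, 2, 4 and 8 h, 200-µl aliquots were quenched with 20 µl of 1% TFA, held 10 min at 4°C, and centrifuged. Remaining peptide was quantified by HPLC peak area relative to the unincubated sample. Triplicate runs.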

Listeria monocytogenes [11] = experiment: Antimicrobial activity against Listeria monocytogenes ATCC 19111 infected in BALB/c mouse assessed as survival of mouse at 4 mg/kg, iv administered immediately after bacterial challenge measured after 6 days; assay type: functional; details: ATCC 19111, 144 h; in short: as §1
[12] = Stability in human serum assessed as drug remaining at 1 mg/ml after 4 hrs; assay type: ADME, cell-free; details: read-out: Stability; in short: as §2

CC(C)C[C@H](NC(=O)CNC(=O)[C@H](Cc1cnc[nH]1)NC(=O)[C@H](Cc1cnc[nH]1)NC(=O)[C@H](CC(C)C)NC(=O)[C@H](CC(C)C)NC(=O)[C@H](C)N)C(=O)N[C@@H](CC(N)=O)C(=O)N[C@@H](CSSC[C@H](NC(=O)[C@H](CC(N)=O)NC(=O)[C@H](CC(C)C)NC(=O)CNC(=O)[C@H](Cc1cnc[nH]1)NC(=O)[C@H](Cc1cnc[nH]1)NC(=O)[C@H](CC(C)C)NC(=O)[C@H](CC(C)C)NC(=O)[C@H](C)NC(=O)[C@H](CC(N)=O)NC(=O)[C@H](CC(C)C)NC(=O)[C@H](Cc1c[nH]c2ccccc12)NC(=O)[C@@H](N)CCCCN)C(=O)N[C@@H](C)C(=O)N[C@@H](CCCCN)C(=O)NCC(=O)N[C@H](C(=O)N[C@@H](CC(C)C)C(=O)N[C@@H](C)C(=O)O)C(C)C)C(=O)N[C@@H](C)C(=O)N[C@@H](CCCCN)C(=O)NCC(=O)N[C@H](C(=O)N[C@@H](CC(C)C)C(=O)N[C@@H](C)C(=O)O)C(C)C (I: H-KWLNALLHHGLNCAKGVLA-OH / II: H-ALLHHGLNCAKGVLA-OH; disulfide I:13-II:9)
survival at 4 mg/kg (Listeria monocytogenes [1]): 50% | Activity (Staphylococcus aureus [2]): Active | MIC (Staphylococcus aureus [3]): 16 µg/mL | Activity (Staphylococcus aureus [4]): Active | MIC (Listeria monocytogenes [5]): 4 µg/mL (≈ 1.12 µM) | Activity (Listeria monocytogenes [6]): Active | half-life at 1 mg/ml [7]: 6 h | Activity (Listeria monocytogenes [8]): 3 | Activity (Listeria monocytogenes [9]): Active | remaining at 8 h, 1 mg/ml [10]: 39% | survival at 4 mg/kg (Listeria monocytogenes [11]): 100% | remaining at 4 h, 1 mg/ml [12]: > 70%
